Assay outcomes (PubChem)
Compounds with a hit are over-represented: about 3.7% of the library has one in this group of screens.
KCNQ1 pot – potentiators or activators of KCNQ1 channel, primary screen, cell-based, thallium flux, high-throughput. CHO-K1 KCNQ1, thallium flux FluxOR fluorescence; active compounds read high. Potassium voltage-gated channel subfamily KQT member 1 (Homo sapiens), P51787. B-score at 10 µM. AID 2648, 2010. 310,000 tested, 0.35% active;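 active = fluorescence ratio B-score, a plate-corrected score, at least three library SD, with initial intensity B-score within 5 SD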
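Assay system: CHO-K1 cells stably expressing KCNQ1; Medium: assay buffer with matched DMSO; Also added: K+/Tl+ depolarizing stimulus; Dosing: single dose; Timing: dye 90 min, compound 20 min, room temperature; Measured by: kinetic FluxOR thallium fluorescence, 10-s 1-Hz baseline, 110-s post-stimulus read; Read-out: peak-minus-minimum fluorescence over initial fluorescence, negative-control normalized, B-scored.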
Kir21 block – inhibitors of mouse Kir2.1 inward-rectifier potassium channel. HEK293-Kir2.1, FluxOR thallium flux fluorescence; active compounds read low. 310,000 tested, 0.85% active. B-score at 10 µM. Inward rectifier potassium channel 2 (Mus musculus), P35561. AID 1672, 2009;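 active = fluorescence ratio B-score at or below minus 3 SD of library scores, with starting-brightness B-score within 2 SD, cut at about -4.2 in these data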;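 also: channel flux triggered by added potassium and thallium sulfate stimulus; B-score of peak minus minimum fluorescence over baseline after thallium stimulus; more negative B-score means stronger Kir2.1 block with less thallium influx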
hERG rescue – hERG rescue from dofetilide block, primary screen, cell-based, CHO-hERG, FluxOR thallium flux, dofetilide IC70; dofetilide IC70 present; activation (rescue from dofetilide block), less the hit threshold, % at 10 µM; 310,000 tested, 0.51% active;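 active = activation above the mean of controls blocked by dofetilide plus 5 SD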;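 also: thallium influx through hERG after potassium depolarization seen as dye fluorescence rise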
KCNQ1 block – inhibitors of human KCNQ1 channel, primary screen, cell-based, thallium flux, high-throughput. Potassium voltage-gated channel subfamily KQT member 1 (Homo sapiens), P51787. CHO-K1 KCNQ1, FluxOR thallium flux fluorescence; active compounds read high. B-score at 10 µM. 310,000 tested, 1.3% active. AID 2642, 2010;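 active = compounds whose thallium flux B-score, printed positive for inhibition, exceeds three library SD while starting fluorescence stays within three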;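 also: channel opened by potassium depolarization with thallium stimulus after 20 min compound exposure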
KCNK9 inh – KCNK9 potassium channel inhibitors, primary screen, HEK293 cells, thallium flux. FluxOR thallium flux fluorescence; active compounds read low. AID 488922, 2010. Potassium channel subfamily K member 9 (Homo sapiens), Q9NPC2. B-score at 10 µM. 310,000 tested, 1.2% active;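 active = ratio B-score over 3 SD below the library mean, with starting fluorescence within 5 SD of its mean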;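 also: negative B-score means less thallium flux so channel inhibition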
KCNK3 inh – human KCNK3 channel inhibitors, primary screen, CHO cells, FluxOR thallium flux, B-score; B-score at 10 µM; Potassium channel subfamily K member 3 (Homo sapiens), O14649; 340,000 tested, 0.84% active; FluxOR fluorescence; active compounds read low; AID 602410, 2012;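 active = B-score under library mean minus 4 SD, starting fluorescence ratio at most library mean plus 5 SD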;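 also: more negative B-score means stronger inhibition of thallium flux through KCNK3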
Target sequence (O14649 whole entry, looked up): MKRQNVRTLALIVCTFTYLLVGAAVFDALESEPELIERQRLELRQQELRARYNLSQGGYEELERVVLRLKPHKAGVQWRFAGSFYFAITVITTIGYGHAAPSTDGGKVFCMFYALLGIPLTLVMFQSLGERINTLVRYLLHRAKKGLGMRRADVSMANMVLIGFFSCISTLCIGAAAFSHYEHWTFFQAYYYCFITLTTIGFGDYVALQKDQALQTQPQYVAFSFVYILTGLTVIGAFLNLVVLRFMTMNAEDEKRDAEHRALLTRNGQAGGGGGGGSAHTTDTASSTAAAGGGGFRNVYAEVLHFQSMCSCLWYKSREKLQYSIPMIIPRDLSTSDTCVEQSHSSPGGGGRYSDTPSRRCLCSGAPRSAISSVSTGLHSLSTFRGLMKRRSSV
KCNK9 inh conf – KCNK9 potassium channel inhibitors, confirmation, HEK293 cells, thallium flux, duplicate; FluxOR thallium flux fluorescence; 4,900 tested, 43% active; AID 492992, 2010; shares compounds with KCNK9 inh; inhibition, % at 10 µM;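 active = thallium signal inhibited by more than 5 SD of the compound-free buffer control wells, on both duplicate plates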
Kir21 sel – mouse Kir2.1 channel inhibition, confirmation, selectivity assay for KCNK9 modulator project, cell-based, HEK293, thallium flux. shares compounds with KCNK9 inh. 4,900 tested, 4% active. inhibition, % at 10 µM. Kir2.1 cells, FluxOR thallium flux fluorescence;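 active = thallium signal drop more than 5 SD beyond the mean of the no-compound control wells, seen in both duplicate plates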;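 also: signal is fluorescence rise after thallium addition divided by baseline fluorescence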
HEK293 Tl ctr – thallium flux in non-induced HEK293 cells, confirmation, counter-screen for KCNK9 inhibitor project, cell-based, second counter screen, non-induced KCNK9-HEK293; 4,900 tested, 40% active; inhibition, % at 10 µM; shares compounds with KCNK9 inh; FluxOR thallium flux;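 active = thallium signal drop beyond 5 SD of the untreated control mean, on both duplicate plates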
Of the large screens only hits and unclear results are named; the others gave an inactive call (follow-up assays come after a bar, where shown).

CC1=NOC(=O)/C1=C\c1ccc(-c2cc(Cl)ccc2Cl)o1	none | KCNK9 inh conf inactive | Kir21 sel inactive | HEK293 Tl ctr inactive
O=C(Oc1ccc2ccccc2c1Cl)N1CCCCCC1	KCNK9 inh -13 | KCNK9 inh conf 37% | Kir21 sel inactive | HEK293 Tl ctr 28%
Cc1ccsc1C(=O)C1CCCN(Cc2cc(F)ccc2-n2cccn2)C1 (stereo not drawn)	none | KCNK9 inh conf inactive | Kir21 sel inactive | HEK293 Tl ctr inactive
CCN(CC)CCN(Cc1cc2ccc(C)cc2[nH]c1=O)C(=O)Nc1ccc(Cl)cc1	none
O=C(NCCNc1ccc([N+](=O)[O-])cc1C(F)(F)F)c1ccccc1F	none | KCNK9 inh conf inactive | Kir21 sel inactive | HEK293 Tl ctr inactive
CCOc1cc(CNc2ccc3c(c2)OCCO3)cc(Br)c1OC	none | KCNK9 inh conf inactive | Kir21 sel inactive | HEK293 Tl ctr inactive
O=C(c1coc2ccc(O)c(CN3CCOCC3)c12)C1CC1	none
N#C/C(=C/c1ccc(N2CCOCC2)o1)c1ccc(Cl)cc1	KCNK9 inh -10.4 | KCNK9 inh conf 74.0% | Kir21 sel 37.5% | HEK293 Tl ctr 79.5%
O=C(NCc1cccnc1)c1cc(Sc2cccc(Cl)c2)nc2ccccc12	KCNK9 inh -8.2 | KCNK9 inh conf 36% | Kir21 sel inactive | HEK293 Tl ctr inactive
NCCOc1cnn(-c2ccccc2Cl)c(=O)c1Cl	none
COc1ccc(CC2(C)OC(c3ccc([N+](=O)[O-])cc3)=NN2C(C)=O)cc1 (stereo not drawn)	none
Cc1cccc(N2CCN(C(=O)Cc3ccccc3[N+](=O)[O-])CC2)c1C	none | KCNK9 inh conf inactive | Kir21 sel inactive | HEK293 Tl ctr inactive
Cc1csc2nc(CSc3nc4ccccc4o3)c(Br)n12	KCNK9 inh -12 | KCNK9 inh conf inactive | Kir21 sel inactive | HEK293 Tl ctr 46%
COc1ccccc1CCC(=O)N1CCN(S(=O)(=O)c2cc(C(F)(F)F)ccc2Cl)CC1	none (no result: KCNQ1 pot, Kir21 block, hERG rescue, KCNQ1 block, KCNK9 inh)
CCOC(=O)C(=NCCCN(C)C)NNc1ccc(Br)cc1	none
Cc1ccc(-n2c(=O)c3c4c(sc3n3c(=S)[nH]nc23)CCC4)cc1	none
COc1ccc(/C=C2\CCC/C(=C\c3ccc(OC)c(OC)c3OC)C2=O)c(OC)c1OC	none | KCNK9 inh conf inactive | Kir21 sel inactive | HEK293 Tl ctr inactive
Cc1ccc(SC[C@H](C)CN2CC[C@H](C)CCC2=O)cc1	Kir21 block -4.7 | KCNK9 inh conf inactive | Kir21 sel inactive | HEK293 Tl ctr inactive
C/C(COc1ccccc1)=N\NC(=O)c1nnn(-c2nonc2N)c1CSc1ccccc1	none
COc1cc(OC)cc(C(=O)NC2CCCCCCC2)c1	none
COc1cccc(C2CCCN2Cc2nc(CCC(C)C)no2)c1 (stereo not drawn)	none | KCNK9 inh conf inactive | Kir21 sel inactive | HEK293 Tl ctr inactive
Cn1ccnc1CN1CCCCC1C(=O)Nc1ccc(Oc2cccnc2)cc1 (stereo not drawn)	none
COc1cccc(CN2CC(C(=O)N3CCCO3)CCC2=O)c1 (stereo not drawn)	none
CC(C)CC(=O)C1CCCN(C(=O)c2ccc3oc(Cc4ccccc4)nc3c2)C1 (stereo not drawn)	none | KCNK9 inh conf inactive | Kir21 sel inactive | HEK293 Tl ctr inactive
OCCNc1nc(-c2ccccc2)c2cc(Cl)ccc2n1	none
